In brackets after ≈: the same amount, converted by molar mass. One block for each compound: values may come before it. Activity calls are given as the source filed them. The calls are words filed in the database; no cut-off is given here.
How the values were obtained:
Mus musculus [1] = assay: Oral bioavailability in BALB/C mouse at 10 mg/kg by LC-MS/MS method; type: ADME, organism-based; details: in vivo
Summary of the method: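 Bioavailability from single-dose iv (2 mg/kg, 5% DMSO/40% PEG400/55% saline) and oral gavage (10 mg/kg, 0.445% microcrystalline cellulose microsuspension) studies in BALB/C nude mice (N = 16 per arm); plasma at eight (po) or nine (iv) time points, LC-MS/MS, noncompartmental analysis.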

Mus musculus [2] = assay: Half life in BALB/C mouse at 10 mg/kg, po or 2 mg/kg, iv by LC-MS/MS method; type: ADME, organism-based; details: in vivo
Summary of the method: (§1)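 Female-unspecified BALB/C nude mice (15−20 g, N = 16 per arm); iv bolus 2 mg/kg in 5% DMSO/40% PEG400/55% saline and/or oral gavage 10 mg/kg as 0.445% microcrystalline cellulose microsuspension. Blood sampled at nine (iv) or eight (po) time points into sodium heparin tubes; plasma by LC-MS/MS; noncompartmental analysis.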

[3] = Solubility in 50 mM phosphate buffer at pH 6.5 by HPLC method; type: physicochemical
Summary of the method: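 10 mM DMSO stock dried, residue redissolved in 50 mM phosphate buffer pH 6.5, stirred 1 h and shaken 2 h, left overnight, filtered and analysed by HPLC against calibration standards of 50−500 μM diluted from the DMSO stock.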

BGC-823 = type: functional, Homo sapiens
MGC-803 = type: functional, Homo sapiens
SK-HEP1 = type: functional, Homo sapiens
Bel-7402 = type: functional, Homo sapiens
SMMC-7721 [4] = type: functional, Homo sapiens
Mus musculus [5] = assay: Toxicity in human Bel7404 cells xenografted BALB/C mouse assessed as body weight loss at 50 mg/kg, po qd for 4 weeks; details: in vivo, 672 h
BEL-7404 = assay: Antitumor activity against human BEL-7404 cells xenografted in BALB/C mouse assessed as tumor growth inhibition at 50 mg/kg, po qd for 4 weeks; details: BEL-7404, po, 672 h, read-out: TGI
Mus musculus [6] = assay: Toxicity in human Bel7404 cells xenografted BALB/C mouse assessed as body weight loss at 100 mg/kg, po administered every other day for 4 weeks; details: in vivo, 672 h
SMMC-7721 [7] = assay: Induction of apoptosis in human SMMC-7721 cells assessed as necrotic cell level at 5 uM incubated for 48 hrs by FITC/Annexin V staining based flow cytometry (reference value: 2.31%)
[8] = AUC in BALB/C mouse at 10 mg/kg, po or 2 mg/kg, iv by LC-MS/MS method; type: ADME, organism-based, Plasma; details: BALB/C, plasma; summary of the method: as §1
[9] = Cmax in BALB/C mouse at 10 mg/kg, po or 2 mg/kg, iv by LC-MS/MS method; type: ADME, organism-based; details: BALB/C, in vivo; summary of the method: as §1
Mus musculus [10] = assay: Reactivation of SPINT2 gene expression in treatment responding human hepatocellular carcinoma patient tumor xenografted in BALB/C mouse at 100 mg/kg, po administered every other day for 4 weeks; type: functional, organism-based; design: dose 100 mg/kg
Summary of the method: (§2)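 Patient HCC tumor fragments (3 × 3 × 3 mm3) implanted subcutaneously in female BALB/c nu/nu mice; at ~200 (150−250) mm3 dosed orally Q2D 100 mpk in 15% Kleptose pH 4.5 tartaric buffer for about four weeks. Tumor RNA (TRIzol, DNase I) run on 22-gene qRT-PCR array, normalized to GAPDH/β-glucuronidase by ΔCt, fold change versus day 0.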

Homo sapiens = assay: Antitumor activity against treatment non-responding human hepatocellular carcinoma patient tumor xenografted in BALB/C mouse assessed as tumor growth inhibition at 100 mg/kg, po administered every other day for 4 weeks; type: functional, organism-based; design: dose 100 mg/kg
Summary of the method: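 Tumor fragments (3×3×3 mm3) from HCC patients implanted subcutaneously in right flank of female BALB/c nu/nu mice (6−7 weeks). At about 200 (150−250) mm3, randomized (n = 10 per arm); Q2D PO 100 mpk in 15% Kleptose pH 4.5 tartaric buffer, about four weeks; caliper tumor volume three times weekly.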

Mus musculus [11] = assay: Up-regulation of CDKN1A gene expression in human hepatocellular carcinoma patient tumor xenografted in BALB/C mouse at 100 mg/kg, po administered every other day for 4 weeks by […]; type: functional, organism-based; design: dose 100 mg/kg; summary of the method: as §2
Mus musculus [12] = assay: Up-regulation of IGFBP3 gene expression in human hepatocellular carcinoma patient tumor xenografted in BALB/C mouse at 100 mg/kg, po administered every other day for 4 weeks by […]; type: functional, organism-based; design: dose 100 mg/kg; summary of the method: as §2
Mus musculus [13] = assay: Up-regulation of PYCARD gene expression in human hepatocellular carcinoma patient tumor xenografted in BALB/C mouse at 100 mg/kg, po administered every other day for 4 weeks by […]; type: functional, organism-based; design: dose 100 mg/kg; summary of the method: as §2
Mus musculus [14] = assay: Up-regulation of HIC1 gene expression in human hepatocellular carcinoma patient tumor xenografted in BALB/C mouse at 100 mg/kg, po administered every other day for 4 weeks by […]; type: functional, organism-based; design: dose 100 mg/kg; summary of the method: as §2
Mus musculus [15] = assay: Up-regulation of SPINT2 gene expression in human hepatocellular carcinoma patient tumor xenografted in BALB/C mouse at 100 mg/kg, po administered every other day for 4 weeks by […]; type: functional, organism-based; design: dose 100 mg/kg; summary of the method: as §2
Mus musculus [16] = assay: Up-regulation of RASSF1 gene expression in human hepatocellular carcinoma patient tumor xenografted in BALB/C mouse at 100 mg/kg, po administered every other day for 4 weeks by […]; type: functional, organism-based; design: dose 100 mg/kg; summary of the method: as §2
Mus musculus [17] = assay: Up-regulation of THBS1 gene expression in human hepatocellular carcinoma patient tumor xenografted in BALB/C mouse at 100 mg/kg, po administered every other day for 4 weeks by […]; type: functional, organism-based; design: dose 100 mg/kg; summary of the method: as §2
Mus musculus [18] = assay: Up-regulation of CDKN2B gene expression in human hepatocellular carcinoma patient tumor xenografted in BALB/C mouse at 100 mg/kg, po administered every other day for 4 weeks by […]; type: functional, organism-based; design: dose 100 mg/kg; summary of the method: as §2
Mus musculus [19] = assay: Up-regulation of CDKN1C gene expression in human hepatocellular carcinoma patient tumor xenografted in BALB/C mouse at 100 mg/kg, po administered every other day for 4 weeks by […]; type: functional, organism-based; design: dose 100 mg/kg; summary of the method: as §2
Mus musculus [20] = assay: Inhibition of Class 1 histone deacetylase in human Bel7404 cells xenografted BALB/C mouse assessed as induction of histone H3 acetylation at 50 mg/kg, po qd for 4 weeks by Western blot method; details: Bel-7404
Mus musculus [21] = assay: Inhibition of Class 1 histone deacetylase in human Bel7404 cells xenografted BALB/C mouse assessed as induction of histone H3 acetylation at 100 mg/kg, po administered every other day for 4 weeks by Western blot method; details: Bel-7404
Cytochrome P450 2D6 = Cytochrome P450 2D6 (Homo sapiens, UniProt P10635); assay: Inhibition of CYP2D6 in human liver microsomes in presence of NADPH by LC-MS/MS method; type: ADME, Microsome
Sequence of Cytochrome P450 2D6 (P10635 whole entry): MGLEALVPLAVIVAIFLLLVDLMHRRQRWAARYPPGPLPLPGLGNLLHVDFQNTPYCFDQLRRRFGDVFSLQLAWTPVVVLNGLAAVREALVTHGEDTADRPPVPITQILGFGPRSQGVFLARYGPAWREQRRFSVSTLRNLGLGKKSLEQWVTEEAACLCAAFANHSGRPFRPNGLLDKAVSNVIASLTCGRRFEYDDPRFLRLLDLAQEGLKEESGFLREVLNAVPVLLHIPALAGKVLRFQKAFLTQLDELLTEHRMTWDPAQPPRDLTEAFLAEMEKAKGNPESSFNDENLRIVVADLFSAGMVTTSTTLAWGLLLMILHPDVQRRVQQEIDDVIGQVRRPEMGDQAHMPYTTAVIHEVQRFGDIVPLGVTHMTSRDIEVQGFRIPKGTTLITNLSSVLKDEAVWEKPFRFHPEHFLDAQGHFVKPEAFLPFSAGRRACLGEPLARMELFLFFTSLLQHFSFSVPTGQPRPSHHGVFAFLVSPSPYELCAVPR

F (Mus musculus [1]): 100% | t1/2 (Mus musculus [2]): 3.4 h | solubility [3]: 136 µg/mL (≈ 286 µM) | GI90 (BGC-823): 2200 nM | GI90 (MGC-803): 2000 nM | GI90 (SK-HEP1): 2500 nM | GI90 (Bel-7402): 1200 nM | GI90 (SMMC-7721 [4]): 1900 nM
SMILES: CN1C[C@H](C(=O)Nc2ccc(Cl)cc2)[C@@H](c2ccc(/C=C/C(=O)Nc3ccccc3N)cc2)C1 [listing 1 of 2 here]
Activity (Mus musculus [5]): < 10% | inhibition in vivo at 50 mg/kg (BEL-7404): > 60% | Activity (Mus musculus [6]): < 10% | Activity (SMMC-7721 [7]): 15.41%

AUC [8]: 2540 ng·h/mL | Cmax [9]: 450 ng/mL
SMILES: CN1C[C@@H](C(=O)Nc2ccc(Cl)cc2)[C@H](c2ccc(/C=C/C(=O)Nc3ccccc3N)cc2)C1

SMILES: CN1C[C@H](C(=O)Nc2ccc(Cl)cc2)[C@@H](c2ccc(/C=C/C(=O)Nc3ccccc3N)cc2)C1 [listing 2 of 2 here]
Activity (Mus musculus [10]): Active | TGI (Homo sapiens): inactive | Activity (Mus musculus [11]): Active | Activity (Mus musculus [12]): Active | Activity (Mus musculus [13]): inactive | Activity (Mus musculus [14]): inactive | Activity (Mus musculus [15]): inactive | Activity (Mus musculus [16]): inactive | Activity (Mus musculus [17]): Active | Activity (Mus musculus [18]): Active | Activity (Mus musculus [19]): Active | inhibition (Mus musculus [20]): Active | inhibition (Mus musculus [21]): Active

IC50 (Cytochrome P450 2D6): 9000 nM | AUC [8]: 3570 ng·h/mL | Cmax [9]: 828 ng/mL
SMILES: CN1C[C@H](C(=O)Nc2ccc(Cl)cc2)[C@@H](c2ccc(/C=C/C(=O)Nc3ccccc3N)cc2F)C1 (racemic)
